Screening results as filed in PubChem BioAssay.
Rad51 HR inh – Rad51 (human) homologous recombination inhibition; 0.085% of 200,000 active; AID 1385; inhibition, % at 10 µM; hRad51 DNA strand exchange, fluorescence dequenching; Q06609;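 active means inhibition above 40% at the single screening dose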;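 further: 0% = DMSO control wells and 100% = blanks with heterologous ssDNA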
Target sequence (Q06609 whole entry, looked up): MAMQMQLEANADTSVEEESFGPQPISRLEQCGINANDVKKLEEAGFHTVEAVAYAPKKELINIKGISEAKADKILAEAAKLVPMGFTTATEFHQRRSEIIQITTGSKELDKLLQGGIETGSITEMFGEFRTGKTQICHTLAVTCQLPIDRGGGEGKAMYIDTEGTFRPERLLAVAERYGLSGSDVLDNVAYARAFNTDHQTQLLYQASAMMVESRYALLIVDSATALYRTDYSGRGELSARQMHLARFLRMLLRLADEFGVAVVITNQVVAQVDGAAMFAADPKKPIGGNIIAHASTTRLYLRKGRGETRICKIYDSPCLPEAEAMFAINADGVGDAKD
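Material: human Rad51–ssDNA filaments; Probe or stimulus: labelled 47-mer dsDNA for strand exchange; Doses: single 10 µM dose; Incubation: 37 °C 15-min filament assembly, 30-min compound preincubation, 15-min exchange; Technique: FRET fluorescence dequenching, excitation 485 nm, emission 520 nm; Measure: Fluorescence-based percent inhibition, control- and blank-normalised; Benchmarks: plate control and blank wells.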
CHT allo act – human CHT allosteric activation. Q9GZV3. CHT-expressing cells, membrane potential dye, choline EC20; stronger effect = higher value; LV-AA mutant CHT in HEK293 cells. B-score at 10 µM. 0.49% of 310,000 active;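 active means initial fluorescence not abnormally high and integrated response B-score, plate-corrected, over 3 SD above library mean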
Cl transport mod – modulates chloride dependent transport by human KCC2; 2.2% of 190,000 active; B-score of Tl+ flux slope (higher = more flux/activation; lower = inhibition) at 10 µM; KCC2 cells, thallium flux FluoZin-2 fluorescence; Q9H2X9; AID 1456;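 active means thallium flux slope and its plate-corrected score both differing from the plate sample mean at a set confidence after two filtering rounds, in either direction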;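 further: slope of fluorescence scaled to starting intensity during 10 to 20 s after thallium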
CHT block – human CHT choline transport inhibition; Q9GZV3; B-score at 10 µM; 0.86% of 310,000 active; CHT-expressing cells, membrane potential dye, choline response; stronger effect = lower value;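 active means B-score over 3 SD under the library average, and starting fluorescence ratio not unusually high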;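 further: choline stimulus applied at its EC90 after an EC20 pre-addition; B-score computed on integrated fluorescence ratio after choline addition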
* marks the source's active call; other numbers are inactive results; i = inactive; . = not tested or not shown. Compounds with a hit are over-represented: about 2.6% of the library has one in this group of screens.

SMILES | Rad51 HR inh | CHT allo act | Cl transport mod | CHT block
Cc1cc(C(=O)OCC(=O)Nc2cccc(S(=O)(=O)N(C)C)c2)c(C)o1 | 15.6 | i | -1.37 | i
CC1(C)CC(=O)C=C(NNC(=O)c2ccccc2O)C1 | 96.1* | i | -0.635 | i
Cc1cc(C)c(S(=O)(=O)N/N=C/c2ccc([N+](=O)[O-])o2)c(C)c1 | . | i | . | i
Cc1cccc(OCC(=O)NCc2cc(C)nc3ccccc23)c1 | 12.5 | i | -0.239 | i
C/C(=N\NC(=O)c1csc(C)c1C)c1ccc(Cl)s1 | -10.5 | i | 22.2* | i
COc1ccc(Br)cc1C(=O)Nc1ccccc1-c1ccccc1 | 0.4 | i | 0.56 | i
COCCCn1c(=S)[nH]c2c(sc3ccccc32)c1=O | 12.5 | i | 57.1* | i
O=Cc1cc(N=Nc2cccc(C(=O)O)c2)ccc1O | 46.8* | i | -2.6 | i
O=C(NN1C(=O)c2ccccc2NC1c1ccoc1)c1ccccc1 (stereo not drawn) | 47.8* | i | -0.352 | i
CC(C)C(C)(C#N)NC(=O)CSc1ncnc2sc(-c3ccccc3)cc12 (stereo not drawn) | -7.2 | i | -3.57* | i
Cc1cc(C)cc(N=Cc2ccc([N+](=O)[O-])s2)c1 | . | i | -0.0161 | i
NC(=O)CSc1nccn1Cc1ccccc1 | 9.6 | i | 0.0229 | i
COc1ccc2c(c1)c1ccccc1n2C | -0.1 | i | 1.1 | i
Cc1ccc(CNC(=O)Cc2csc(Nc3nc(=S)[nH]c4ccccc34)n2)cc1 | . | i | 9.73* | i
Cc1cc(C(=O)N=Nc2c(O)n(C(C)C)c3ccccc23)n[nH]1 | -11.6 | i | 0.483 | i
Cc1cc(Nc2ccccc2)n(-c2nc3ccccc3[nH]2)n1 | -3.8 | i | 3.33* | i
CC12CC3(C)CC(C)(C1)CC(C(=O)NC(=S)N1CCOCC1)(C2)C3 | -1.2 | i | 9.39* | i
COc1ccccc1OCC(=O)N1CCC2(CC1)CC(=O)c1ccccc1O2 | . | i | . | i
CCc1ccc(CNC(=O)c2ccc(OC)c(OC3CCN(C(C)C)CC3)c2)nc1 | . | i | . | -9.6*
O=C(N/N=C1\CCCc2ccccc21)c1ccc([N+](=O)[O-])cc1 | -1.4 | i | 3.1* | i
C/C(=N/NC(=O)c1ccc(Br)o1)c1cccs1 | . | i | . | i
O=C(NC(=S)NCc1ccc(-c2nc3ccccc3s2)cc1)c1ccco1 | 1.1 | i | 6.36* | i
O=C(CNC(=O)C12CC3CC(CC(C3)C1)C2)N/N=C\c1ccccn1 | 2.7 | i | -0.367 | i
O=C1c2cccc3cc([N+](=O)[O-])cc(c23)C(=O)N1c1nncs1 | . | i | . | i
CCN(c1ccc(F)cc1)S(=O)(=O)c1cccc2nsnc12 | . | i | . | i
SMILES | Rad51 HR inh | CHT allo act | Cl transport mod | CHT block
CC(=O)Nn1c(-c2ccccc2)cc2ccccc21 | 85.3* | i | 1.54 | i
CCC1=Nc2ccccc2-c2nnc(SC)nc2O1 | -6.3 | i | -0.538 | i
CCc1ccc(NC(=S)NNC(=O)c2ccccc2OC(F)F)cc1 | 1.6 | i | 17.9* | i
CC1(C)CC(N=c2cc(-c3ccccc3)oc3ccc(Cl)cc23)CC(C)(C)N1 | 52.9* | . | 0.577 | .
CCOC(=O)c1sc(NC(=S)NC(=O)c2ccco2)nc1C | 2.9 | i | 46.9* | i
Oc1c(Cl)cc(Cl)cc1Sc1cc(Cl)cc(Cl)c1O | -1.6 | i | 37.1* | i
CCCSc1nc(N)c2c3c(sc2n1)CN(C)CC3 | . | 7.23* | -0.367 | i
CCCCOc1ccc(Nc2cc(Cl)ccc2C(=O)O)cn1 | -16.2 | i | 13.1* | i
Cc1ccn2c(NC(=O)C(C)(C)Oc3ccc(Cl)cc3)c(-c3cccs3)nc2c1 | -3.8 | i | -1.85 | -7.94*
Cc1ccc(/C=N/Nc2nc(Cl)c(Cl)cc2Cl)s1 | -7.0 | i | 7.61* | i
CC(C)n1c(=NC(=O)c2ccco2)c(C#N)cc2c(=O)n3ccccc3cc21 | . | 7.2* | -0.47 | i
CCCCOC(=O)c1ccc(NC(=S)NC(=O)c2c(Br)c(C)nn2C)cc1 | 2.2 | i | 29* | i
CCC/C(C)=N/NC(=O)c1ccccc1O | -4.6 | i | 0.11 | i
O=C(COc1ccccc1)N1CCN(C(=O)COc2ccccc2)CC1 | . | i | . | i
Cc1ccc(-c2[nH]ncc2C(=O)c2ccc(Br)cc2)c(O)c1 | . | i | . | i
CCCCCc1cc(=O)oc2c(C(CCN3CCCCC3)c3ccc4c(c3)OCO4)c(OC)cc(OC)c12 (stereo not drawn) | 1.0 | i | 0.136 | i
CC1C(=O)N(Cc2ccccc2F)c2ccccc2N1C(=O)c1c(F)cccc1F (stereo not drawn) | . | i | . | -5.12*
Cc1ccc(NC(=O)C2CCN(C(=O)c3ccc(F)cc3)CC2)nc1 | . | i | . | i
CCCC(c1nnnn1Cc1cccs1)N1CCN(C2CCCC2)CC1 (stereo not drawn) | 0.7 | 6.27* | 0.958 | i
O=c1c2ccccc2nc(/C=C/c2cccnc2)n1Cc1ccccc1 | 48.2* | . | -1.2 | .
CCc1ccc(N=C2NC(=O)CS2)cc1 | . | i | . | i
On1c2c(c3c4nonc4ccc31)CCCC2 | 3.0 | i | -1.08 | -10.8*
COc1ccc([N+](=O)[O-])cc1NC(=O)Cc1ccccc1Cl | 0.9 | i | -0.0827 | i
O=C(Cn1[nH]c(=O)c2ccccc2c1=O)OCC(=O)N1CCCc2ccccc21 | 9.4 | i | -0.849 | i
Fc1cccc2sc(Nc3nnc(-c4ccco4)o3)nc12 | -0.4 | i | 32.9* | i
SMILES | Rad51 HR inh | CHT allo act | Cl transport mod | CHT block
O=C(CN1CCN(CC(=O)Nc2ccccn2)CC1)Nc1ccccn1 | 0.2 | i | -4.34* | i
Cn1cc(/C=C2\SC(=S)N(NC(=O)c3ccccc3Cl)C2=O)c2ccccc21 | -219.8 | i | -5.29* | i
COc1ccc(C=Nc2ccc3[nH]ncc3c2)c(O)c1 | 12.9 | i | -1.06 | i
C[C@H](NC(=O)c1ccco1)C(=O)N1CCCC1 | . | i | . | i
CCCCCC(=O)Nc1cccc2ccccc12 | 43.0* | i | 0.536 | i
CCc1c(C2(O)CCCCC2)[nH]c2ccc(C#N)cc12 | 2.0 | i | . | i
COc1ccc(/C=C/C2=Nc3ccccc3NC(C)(C)C2)cc1OC | -4.3 | i | -0.604 | i
